Data on 34 compounds can be found in ChEMBL document CHEMBL1137566 (J Med Chem, 2007).

Each structure is given as a SMILES string.

The target in one data set is Prothrombin (Homo sapiens, UniProt P00734). As to the kind of experiment: Inhibition of human thrombin.
The target of the next data set is Coagulation factor X (Homo sapiens, UniProt P00742). As to the kind of experiment: Binding affinity to human F10a.
The next data set deals with Trypsin (Homo sapiens, UniProt P07477+P07478+P35030). Nature of the data set: Inhibition of human trypsin. Type of data set: protein assay.
The next data set is filed under the species Oryctolagus cuniculus. Nature of the data set: Inhibition of thrombus formation in rabbit arteriovenous shunt thrombosis model. Type of data set: functional, organism-based.
Data set [1] is described as follows: Apparent permeability across Caco-2 cells. Type of data set: ADME, cell-based. Conditions: human. For orientation: Passage across Caco-2 layers is used to estimate intestinal permeability.
A short description of data set [2]: Half life in dog at 0.2 mg/kg, po. Type of data set: ADME, organism-based, Canis lupus familiaris. On the set-up: dose 0.2 mg/kg, route oral. Conditions: in vivo. In short, it runs like this:
(§1)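 Dog pharmacokinetics from cassette (N-in-one) dosing of compounds as TFA salts: 0.4 mg/kg iv and 0.2 mg/kg po, n = 2 animals.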

Data set [3] is described as follows: Oral bioavailability in dog at 0.2 mg/kg, po. Type of data set: ADME, organism-based, Canis lupus familiaris. Conditions: in vivo. The essentials:
as §1

The nature of data set [4]: Clearance in dog at 0.4 mg/kg, iv and 0.2 mg/kg, po. Type of data set: ADME, organism-based, Canis lupus familiaris. The settings on record: in vivo. The essentials:
as §1

The nature of data set [5]: Volume of distribution at steady state in dog at 0.4 mg/kg, iv and 0.2 mg/kg, po. Type of data set: ADME, organism-based, Canis lupus familiaris. The settings on record: in vivo, read-out: Vdss. In short, it runs like this:
as §1

The nature of data set [6]: Half life in human liver microsomes. Type of data set: ADME, Microsome. Background: Liver microsomes are vesicles of endoplasmic reticulum, rich in cytochrome P450 enzymes.

Chain of Coagulation factor X (P00742 41-179 limits assumed): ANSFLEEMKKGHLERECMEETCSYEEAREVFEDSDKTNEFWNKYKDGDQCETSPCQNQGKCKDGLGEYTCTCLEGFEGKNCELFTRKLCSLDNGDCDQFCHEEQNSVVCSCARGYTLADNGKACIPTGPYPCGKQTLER
Chain of Coagulation factor X (P00742 235-488 limits assumed): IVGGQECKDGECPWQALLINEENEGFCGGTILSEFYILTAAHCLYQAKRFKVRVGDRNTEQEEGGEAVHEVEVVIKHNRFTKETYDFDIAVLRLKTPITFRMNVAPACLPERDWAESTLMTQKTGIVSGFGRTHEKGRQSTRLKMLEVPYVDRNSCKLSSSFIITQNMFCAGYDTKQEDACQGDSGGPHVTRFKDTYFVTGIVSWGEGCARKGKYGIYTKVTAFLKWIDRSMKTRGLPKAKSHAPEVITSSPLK

In the case of `COc1ccc(-n2nc(C(F)(F)F)c3c2C(=O)N(c2ccc(-c4ccccc4CN4CC[C@@H](O)C4)cc2)CC3)cc1`, the figures for the Ki at Prothrombin, at Coagulation factor X and at Trypsin were 330 nM, 0.18 nM and more than 3000 nM, respectively.

In the case of `COc1ccc(-n2nc(N(C)C)c3c2C(=O)N(c2ccc(-c4ccccc4CN4CC[C@@H](O)C4)cc2)CC3)cc1`, the figures for the Ki at Prothrombin, at Coagulation factor X and on Trypsin were 1800 nM, 0.31 nM and more than 3000 nM, respectively.

As for `COc1ccc(-n2nc(C(N)=O)c3c2C(=O)N(c2ccc(-c4ccccc4CN4CC[C@@H](O)C4)cc2)CC3)cc1`, 120 nM corresponded to half-maximal inhibition in the data set listed under Oryctolagus cuniculus (IC50). Moreover, the Papp (usually a coefficient for how fast a substance crosses the barrier) in data set [1] stood at 2.3 ×10⁻⁶ cm/s. For the same compound, the Ki (usually the dissociation constant of the complex between target and ligand, obtained from inhibition or displacement) is 140 nM at Prothrombin, 0.07 nM on Coagulation factor X and more than 3000 nM at Trypsin. Also, the half-life (commonly the time in which the quantity being followed falls by half) in data set [2] was 5.6 h. Further, the bioavailability (commonly the share of a dose that reaches the circulation, judged against a reference dose that is usually intravenous) in data set [3] was 100%. For the same compound, the clearance in [4] is 5.33 mL/min/kg. The Vd in [5] is 1.6 L/kg.

For `CNC(=O)c1nn(-c2ccc(OC)cc2)c2c1CCN(c1ccc(-c3ccccc3CN3CC[C@@H](O)C3)cc1)C2=O`, the Ki at Prothrombin was 7000 nM; at Coagulation factor X, 4.8 nM; on Trypsin, more than 3000 nM.

With `COc1ccc(-n2nc(C(=O)N(C)C)c3c2C(=O)N(c2ccc(-c4ccccc4CN4CC[C@@H](O)C4)cc2)CC3)cc1`, the Ki on Prothrombin was 11000 nM; at Coagulation factor X, 1.7 nM; on Trypsin, more than 3000 nM.

For `COc1ccc(-n2nc(C(F)(F)F)c3c2C(=O)N(c2ccc(N(C)C(C)=O)cc2)CC3)cc1`, the Ki is more than 6300 nM on Prothrombin and 0.5 nM at Coagulation factor X.

With `COc1ccc(-n2nc(C(F)(F)F)c3c2C(=O)N(c2ccc(N(C)C)cc2)CC3)cc1`, the Ki was more than 13400 nM on Prothrombin and 6 nM on Coagulation factor X.

Take `COc1ccc(-n2nc(C(F)(F)F)c3c2C(=O)N(c2ccc(N4CCCCC4)cc2)CC3)cc1`: the values for the Ki on Prothrombin and at Coagulation factor X were 3900 nM and 2.1 nM, respectively.

In the case of `COc1ccc(-n2nc(C(F)(F)F)c3c2C(=O)N(c2ccc(N4CCCCCC4=O)cc2)CC3)cc1`, the figures for the Ki at Prothrombin and on Coagulation factor X were 3300 nM and 0.47 nM, respectively.

As for `COc1ccc(-n2nc(N)c3c2C(=O)N(c2ccc(-c4ccccc4CN4CC[C@@H](O)C4)cc2)CC3)cc1`, the inhibitory constant (Ki) was 9400 nM on Prothrombin, 6.7 nM at Coagulation factor X and more than 3000 nM on Trypsin.

For the compound `CNCc1ccccc1-c1ccc(N2CCc3c(C(N)=O)nn(-c4ccc(OC)cc4)c3C2=O)cc1`, the IC50 (in general, the concentration needed to halve the response being measured) in the data set listed under Oryctolagus cuniculus came to 445 nM. For the same compound, the Papp in data set [1] is 1.7 ×10⁻⁶ cm/s. For the same compound, the half-life was 7.3 h in data set [2] and more than 1.67 h in [6]. The compound further showed a Ki at Coagulation factor X of 0.14 nM. In data set [3], this compound registered a bioavailability of 56%. The clearance in [4] is 21.7 mL/min/kg. Besides, the Vd in [5] was found to be 7.4 L/kg.

Regarding `CCN(CC)Cc1ccccc1-c1ccc(N2CCc3c(C(N)=O)nn(-c4ccc(OC)cc4)c3C2=O)cc1`, in data set [1], the Papp was found to be 2.3 ×10⁻⁶ cm/s. For the same compound, the half-life in data set [2] is 3.7 h. Besides, the affinity at Coagulation factor X corresponds to a Ki of 0.08 nM. Also, in [3], the bioavailability was found to be 20%. In addition, the clearance in data set [4] was 40 mL/min/kg. The Vd in data set [5] was determined as 6.5 L/kg.

`CCOC(=O)c1nn(-c2ccc(OC)cc2)c2c1CCN(c1ccc(-c3ccccc3CN3CC[C@@H](O)C3)cc1)C2=O`: the Ki at Prothrombin is 980 nM; at Coagulation factor X, 3.9 nM; on Trypsin it was more than 3000 nM.

Consider `COc1ccc(-n2nc(C(N)=O)c3c2C(=O)N(c2ccc(-c4ccccc4CN4CCC(O)CC4)cc2)CC3)cc1`, for which the IC50 in the data set filed under Oryctolagus cuniculus was found to be 180 nM. The Papp in data set [1] stood at 4.9 ×10⁻⁶ cm/s. This compound also gave a half-life in data set [2] of 4.3 h. Further, on Coagulation factor X, the Ki is 0.29 nM. The bioavailability in data set [3] came to 55%. In data set [4], this compound gave a clearance of 1.67 mL/min/kg. The Vd in data set [5] is 0.99 L/kg.

Turning to `COc1ccc(-n2nc(C(N)=O)c3c2C(=O)N(c2ccc(-c4ccccc4CN(CCO)CCO)cc2)CC3)cc1`, the Papp in data set [1] came to 0.9 ×10⁻⁶ cm/s. The same compound gave a half-life in [2] of 1.8 h. In addition, the affinity on Coagulation factor X, expressed as Ki, was 0.36 nM. This compound also came in with a bioavailability in [3] of 15%. For the same compound, in data set [4], the clearance is 8.33 mL/min/kg. Besides, the Vd in data set [5] amounted to 1.09 L/kg.

`COc1ccc(-n2nc(C(=O)O)c3c2C(=O)N(c2ccc(-c4ccccc4CN4CC[C@@H](O)C4)cc2)CC3)cc1`: the Ki on Prothrombin is more than 20000 nM; at Coagulation factor X, 7.6 nM; at Trypsin it was more than 3000 nM.

`COc1ccc(-n2nc(NC(=O)OC(C)(C)C)c3c2C(=O)N(c2ccc(-c4ccccc4CN4CC[C@@H](O)C4)cc2)CC3)cc1`: the Ki is 4600 nM on Prothrombin, 9.6 nM on Coagulation factor X and more than 3000 nM on Trypsin.

In the case of `COc1ccc(-n2nc(S(C)(=O)=O)c3c2C(=O)N(c2ccc(-c4ccccc4CN4CC[C@@H](O)C4)cc2)CC3)cc1`, the figures for the Ki on Prothrombin, at Coagulation factor X and on Trypsin were 180 nM, 0.25 nM and more than 3000 nM, respectively.

For the compound `COc1ccc(-n2nc(C(N)=O)c3c2C(=O)N(c2ccc(-c4ccccc4CN)cc2)CC3)cc1`, the Papp in [1] came out at 1.2 ×10⁻⁶ cm/s. Besides, the Ki on Coagulation factor X stood at 0.97 nM.

For `COc1ccc(-n2nc(C(N)=O)c3c2C(=O)N(c2ccc(-c4ccccc4CN(C)C)cc2)CC3)cc1`, in the data set listed under Oryctolagus cuniculus, the IC50 worked out at 175 nM. In [1], the Papp turned out to be 2.3 ×10⁻⁶ cm/s. The half-life in data set [2] was 3.6 h. At Coagulation factor X, the Ki turned out to be 0.24 nM. This compound registered a bioavailability in data set [3] of 56%. In data set [4], this compound showed a clearance of 33.3 mL/min/kg. Further, the Vd in [5] is 6.1 L/kg.

Regarding `COc1ccc(-n2nc(N(C)C(=O)OC(C)(C)C)c3c2C(=O)N(c2ccc(-c4ccccc4CN4CC[C@@H](O)C4)cc2)CC3)cc1`, the Ki at Prothrombin was 950 nM; at Coagulation factor X, 2 nM; at Trypsin, more than 3000 nM.

As to `CNc1ccc(N2CCc3c(C(F)(F)F)nn(-c4ccc(OC)cc4)c3C2=O)cc1`, the figures for the Ki at Prothrombin and at Coagulation factor X were more than 6300 nM and 610 nM, respectively.

`COc1ccc(-n2nc(C(F)(F)F)c3c2C(=O)N(c2ccc(N4CCCCC4=O)cc2)CC3)cc1`: the inhibition constant Ki on Prothrombin was found to be 4400 nM; at Coagulation factor X, 0.23 nM.

As for `COc1ccc(-n2nc(C#N)c3c2C(=O)N(c2ccc(-c4ccccc4CN4CC[C@@H](O)C4)cc2)CC3)cc1`, the results for the Ki on Prothrombin, on Coagulation factor X and at Trypsin were 100 nM, 0.33 nM and more than 3000 nM, respectively.

Turning to `COc1ccc(-n2nc(C(F)(F)F)c3c2C(=O)N(c2ccc(N)cc2)CC3)cc1`, the Ki on Prothrombin was more than 6300 nM.

For the compound `COc1ccc(-n2nc(Cn3nccn3)c3c2C(=O)N(c2ccc(-c4ccccc4CN4CC[C@@H](O)C4)cc2)CC3)cc1`, the Ki on Prothrombin is 980 nM; at Coagulation factor X, 0.48 nM; at Trypsin, more than 3000 nM.

For the compound `COc1ccc(-n2nc(Cn3cncn3)c3c2C(=O)N(c2ccc(-c4ccccc4CN4CC[C@@H](O)C4)cc2)CC3)cc1`, the Ki on Prothrombin was 1900 nM; at Coagulation factor X, 0.25 nM; at Trypsin it was more than 3000 nM.

Turning to `COc1ccc(-n2nc(Cn3cnnn3)c3c2C(=O)N(c2ccc(-c4ccccc4CN4CC[C@@H](O)C4)cc2)CC3)cc1`, in data set [1], the Papp was determined as 0.9 ×10⁻⁶ cm/s. Moreover, the inhibition constant Ki at Prothrombin was 970 nM; on Coagulation factor X it was 0.85 nM; on Trypsin, more than 3000 nM. This compound had a half-life in [2] of 1.8 h. In data set [3], the bioavailability came out at 7%. Further, the clearance in data set [4] is 43 mL/min/kg. Besides, the Vd in data set [5] turned out to be 3.7 L/kg.

Consider `COc1ccc(-n2nc(Cn3ncnn3)c3c2C(=O)N(c2ccc(-c4ccccc4CN4CC[C@@H](O)C4)cc2)CC3)cc1`, for which the inhibitory constant (Ki) at Prothrombin is 1000 nM; on Coagulation factor X it was 1.1 nM; at Trypsin, more than 3000 nM.

On to `COc1ccc(-n2nc(-c3nnn[nH]3)c3c2C(=O)N(c2ccc(-c4ccccc4CN4CC[C@@H](O)C4)cc2)CC3)cc1`, for which the Ki at Prothrombin is 12000 nM; at Coagulation factor X it was 0.63 nM; at Trypsin, more than 3000 nM.

Regarding `CNc1nn(-c2ccc(OC)cc2)c2c1CCN(c1ccc(-c3ccccc3CN3CC[C@@H](O)C3)cc1)C2=O`, the Ki at Prothrombin is 4800 nM; at Coagulation factor X, 1.7 nM; on Trypsin it was more than 3000 nM.

In the case of `COc1ccc(-n2nc(C(F)(F)F)c3c2C(=O)N(c2ccc(NC(C)=O)cc2)CC3)cc1`, the Ki at Prothrombin is more than 6300 nM; on Coagulation factor X it was 180 nM.

With `COc1ccc(-n2nc(Cn3ccnn3)c3c2C(=O)N(c2ccc(-c4ccccc4CN4CC[C@@H](O)C4)cc2)CC3)cc1`, the Papp in [1] came to 1.6 ×10⁻⁶ cm/s. Also, the results for the inhibition constant (Ki) on Prothrombin, on Coagulation factor X and on Trypsin were 12000 nM, 0.67 nM and more than 3000 nM, respectively. Further, the half-life in data set [2] was 2.8 h. This compound yielded a bioavailability in [3] of 24%. In data set [4], this compound had a clearance of 41.2 mL/min/kg. Further, in [5], the Vd came out at 4.9 L/kg.

`COc1ccc(-n2nc(C(N)=O)c3c2C(=O)N(c2ccc(-c4ccccc4CN4CCCC4)cc2)CC3)cc1`: in data set [1], the Papp worked out at 3.5 ×10⁻⁶ cm/s. Moreover, the half-life in [2] was 3.5 h. Also, on Coagulation factor X, affinity was put at a Ki of 0.3 nM. Besides, the bioavailability in [3] is 53%. For the same compound, in data set [4], the clearance was 25 mL/min/kg. Besides, the Vd in data set [5] was determined as 5.6 L/kg.
